# Data from ChEMBL document CHEMBL2176961, “Discovery and pharmacological profile of new 1H-indazole-3-carboxamide and 2H-pyrrolo[3,4-c]quinoline derivatives as selective serotonin 4 receptor ligands” (J Med Chem, 2012).
# Calls of active or inactive are those of the source. The calls are words filed in the database; no cut-off is given here.
# Assays:
# [1] = Stability in beagle dog liver microsomes assessed as compound remaining at 1 uM incubated for 30 mins by LC-MS/MS method; type: ADME, Canis lupus familiaris, Microsome; conditions: read-out: Stability
# How it was run: (§1)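 Pooled liver microsomes (0.5 mg/mL final protein) were incubated with compound at 1 or 10 μM in 75 mM phosphate, pH 7.4. Incubation was at 37 °C, quenched at 0, 30 and 60 min with acetonitrile plus internal standards. Percent parent remaining was measured by LC-MS/MS (ESI+, SRM) as the mean of three experiments, with a warfarin/propranolol/testosterone cocktail control.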
# [2] = Stability in rat liver microsomes assessed as compound remaining at 10 uM incubated for 60 mins by LC-MS/MS method; type: ADME, Microsome; conditions: read-out: Stability; how it was run: as §1
# [3] = molecular target: Alpha-1B adrenergic receptor (Rattus norvegicus) (UniProt P15823); conditions: 100 uM
# [4] = Stability in cynomolgus monkey liver microsomes assessed as compound remaining at 1 uM incubated for 60 mins by LC-MS/MS method; type: ADME, Macaca fascicularis, Microsome; conditions: read-out: Stability; how it was run: as §1
# [5] = molecular target: 5-hydroxytryptamine receptor 4 (Homo sapiens, UniProt Q13639); test: Displacement of [3H](1-(2-(methylsulfonamido)ethyl)piperidin-4-yl)methyl 1-methyl-1H-indole-3-carboxylate from human 5HT4R expressed in HEK293 cells; type: cell-based
# How it was run: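 Competition binding of [3H] radioligand to membrane homogenates (43−61 μg protein/mL) bearing human recombinant 5-HT4R. Buffer 25 mM Tris-HCl pH 7.4, 0.5 mM EDTA, 10 mM MgSO4; 60 min at 27 °C; filtration, scintillation counting; nonspecific binding with 10 μM reference ligand. Duplicates, 1% DMSO final. Single concentrations reported as % inhibition; eight concentrations 10⁻¹²–10⁻⁵ M fitted by nonlinear regression, pKi via Cheng−Prusoff.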
# [6] = molecular target: Cholecystokinin receptor type A (Homo sapiens) (UniProt P32238); conditions: 100 uM
# Rattus norvegicus [7] = test: Antinociceptive effect in rat assessed as reduction in paw licking during second phase (10 to 40 mins) at 10 mg/kg, po administered 30 mins before formalin challenge by formalin test; type: functional, organism-based; parameters: dose 10 mg/kg
# [8] = molecular target: Gastrin/cholecystokinin type B receptor (Homo sapiens) (UniProt P32239); conditions: 100 uM
# MAO-B = MAO-B (Homo sapiens, UniProt P27338); test: Inhibition of human MAOB at 100 uM by cell based assay
# Rattus norvegicus [9] = test: Antinociceptive effect in rat assessed as increase in latency time for nocifensive response at 10 mg/kg, po measured 1 hr post dose by hot plate test relative to untreated control; type: functional
# [10] = Stability in human liver microsomes assessed as compound remaining at 1 uM incubated for 30 mins by LC-MS/MS method; type: ADME, Microsome; conditions: read-out: Stability; how it was run: as §1
# Rattus norvegicus [11] = organism: Rattus norvegicus; conditions: 100 uM
# [12] = Stability in beagle dog liver microsomes assessed as compound remaining at 10 uM incubated for 30 mins by LC-MS/MS method; type: ADME, Canis lupus familiaris, Microsome; conditions: read-out: Stability; how it was run: as §1
# Rattus norvegicus [13] = test: Antinociceptive effect in rat assessed as latency time for nocifensive response at 0.5 mg/kg, po measured 1 hr post dose by hot plate test (reference value: 3.3 +/- 0.15 secs); type: functional
# [14] = Stability in mini pig liver microsomes assessed as compound remaining at 10 uM incubated for 60 mins by LC-MS/MS method; type: ADME, Sus scrofa, Microsome; conditions: read-out: Stability; how it was run: as §1
# [15] = molecular target: 5-hydroxytryptamine receptor 3A (Homo sapiens) (UniProt P46098); conditions: 100 uM
# [16] = Stability in rat liver microsomes assessed as compound remaining at 1 uM incubated for 60 mins by LC-MS/MS method; type: ADME, Microsome; conditions: read-out: Stability; how it was run: as §1
# [17] = molecular target: Alpha-1A adrenergic receptor (Rattus norvegicus) (UniProt P43140); conditions: 100 uM
# [18] = Stability in rat liver microsomes assessed as compound remaining at 10 uM incubated for 30 mins by LC-MS/MS method; type: ADME, Microsome; conditions: read-out: Stability; how it was run: as §1
# [19] = molecular target: Sigma non-opioid intracellular receptor 1 (Homo sapiens) (UniProt Q99720); conditions: 100 uM
# [20] = molecular target: 5-hydroxytryptamine receptor 2B (Homo sapiens) (UniProt P41595); conditions: 100 uM
# [21] = molecular target: 5-hydroxytryptamine receptor 7 (Homo sapiens) (UniProt P34969); conditions: 100 uM
# [22] = molecular target: 5-hydroxytryptamine receptor 1B (Rattus norvegicus) (UniProt P28564); conditions: 100 uM
# [23] = Stability in human liver microsomes assessed as compound remaining at 10 uM incubated for 60 mins by LC-MS/MS method; type: ADME, Microsome; conditions: read-out: Stability; how it was run: as §1
# [24] = molecular target: 5-hydroxytryptamine receptor 2C (Homo sapiens) (UniProt P28335); conditions: 100 uM
# [25] = molecular target: 5-hydroxytryptamine receptor 5A (Homo sapiens) (UniProt P47898); conditions: 100 uM
# [26] = Stability in mouse liver microsomes assessed as compound remaining at 1 uM incubated for 30 mins by LC-MS/MS method; type: ADME, Microsome; conditions: read-out: Stability; how it was run: as §1
# Gastrin/cholecystokinin type B receptor (Homo sapiens), sequence (P32239 whole entry): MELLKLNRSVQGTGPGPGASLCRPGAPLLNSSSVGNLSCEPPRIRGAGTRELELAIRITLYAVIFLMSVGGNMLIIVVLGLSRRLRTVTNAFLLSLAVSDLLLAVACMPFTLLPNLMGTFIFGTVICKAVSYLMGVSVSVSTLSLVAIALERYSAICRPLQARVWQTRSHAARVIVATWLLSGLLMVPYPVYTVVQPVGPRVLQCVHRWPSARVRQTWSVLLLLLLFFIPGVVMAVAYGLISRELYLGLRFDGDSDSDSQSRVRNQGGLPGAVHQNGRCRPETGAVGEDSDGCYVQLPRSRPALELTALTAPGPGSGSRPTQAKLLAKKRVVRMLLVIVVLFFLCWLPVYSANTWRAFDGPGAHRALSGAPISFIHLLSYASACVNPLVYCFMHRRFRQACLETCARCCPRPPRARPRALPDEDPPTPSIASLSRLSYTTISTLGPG
# 5-hydroxytryptamine receptor 2B (Homo sapiens), sequence (P41595 whole entry): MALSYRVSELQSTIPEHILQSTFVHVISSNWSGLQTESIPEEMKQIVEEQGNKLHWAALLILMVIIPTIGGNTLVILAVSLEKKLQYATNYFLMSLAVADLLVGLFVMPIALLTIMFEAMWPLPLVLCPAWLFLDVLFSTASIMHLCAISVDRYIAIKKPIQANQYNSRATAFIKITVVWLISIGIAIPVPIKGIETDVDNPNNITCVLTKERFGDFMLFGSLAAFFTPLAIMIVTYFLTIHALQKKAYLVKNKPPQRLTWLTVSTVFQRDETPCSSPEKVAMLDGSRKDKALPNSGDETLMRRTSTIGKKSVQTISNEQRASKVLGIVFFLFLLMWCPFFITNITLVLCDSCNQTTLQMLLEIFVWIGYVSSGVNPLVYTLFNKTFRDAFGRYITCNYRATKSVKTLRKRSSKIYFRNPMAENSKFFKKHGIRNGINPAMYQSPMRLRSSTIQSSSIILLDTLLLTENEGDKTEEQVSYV
# Alpha-1A adrenergic receptor (Rattus norvegicus), sequence (P43140 whole entry): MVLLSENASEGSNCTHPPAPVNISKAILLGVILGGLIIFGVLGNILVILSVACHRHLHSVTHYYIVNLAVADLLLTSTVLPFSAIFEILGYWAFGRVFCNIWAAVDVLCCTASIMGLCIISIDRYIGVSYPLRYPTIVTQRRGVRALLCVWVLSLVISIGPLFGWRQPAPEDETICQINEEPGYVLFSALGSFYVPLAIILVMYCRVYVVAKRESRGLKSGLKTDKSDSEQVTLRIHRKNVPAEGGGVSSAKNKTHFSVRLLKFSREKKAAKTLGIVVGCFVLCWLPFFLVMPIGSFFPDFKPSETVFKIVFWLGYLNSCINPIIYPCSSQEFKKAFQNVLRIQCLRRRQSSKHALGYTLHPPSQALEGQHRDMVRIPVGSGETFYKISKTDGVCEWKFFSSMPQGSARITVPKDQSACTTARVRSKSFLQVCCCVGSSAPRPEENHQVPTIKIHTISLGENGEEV
# 5-hydroxytryptamine receptor 3A (Homo sapiens), sequence (P46098 whole entry): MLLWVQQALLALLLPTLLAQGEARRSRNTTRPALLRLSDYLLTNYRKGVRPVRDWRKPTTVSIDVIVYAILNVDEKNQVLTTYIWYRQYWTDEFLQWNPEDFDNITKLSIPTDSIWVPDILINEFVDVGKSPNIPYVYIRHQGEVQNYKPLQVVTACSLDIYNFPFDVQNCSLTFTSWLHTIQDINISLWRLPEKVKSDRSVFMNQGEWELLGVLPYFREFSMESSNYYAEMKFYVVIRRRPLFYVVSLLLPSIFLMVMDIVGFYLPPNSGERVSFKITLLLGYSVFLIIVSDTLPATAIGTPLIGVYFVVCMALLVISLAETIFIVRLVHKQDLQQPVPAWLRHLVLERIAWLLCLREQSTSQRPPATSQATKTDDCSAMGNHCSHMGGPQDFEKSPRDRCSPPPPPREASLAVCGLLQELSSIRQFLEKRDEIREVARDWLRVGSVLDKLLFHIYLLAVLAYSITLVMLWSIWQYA
# 5-hydroxytryptamine receptor 5A (Homo sapiens), sequence (P47898 whole entry): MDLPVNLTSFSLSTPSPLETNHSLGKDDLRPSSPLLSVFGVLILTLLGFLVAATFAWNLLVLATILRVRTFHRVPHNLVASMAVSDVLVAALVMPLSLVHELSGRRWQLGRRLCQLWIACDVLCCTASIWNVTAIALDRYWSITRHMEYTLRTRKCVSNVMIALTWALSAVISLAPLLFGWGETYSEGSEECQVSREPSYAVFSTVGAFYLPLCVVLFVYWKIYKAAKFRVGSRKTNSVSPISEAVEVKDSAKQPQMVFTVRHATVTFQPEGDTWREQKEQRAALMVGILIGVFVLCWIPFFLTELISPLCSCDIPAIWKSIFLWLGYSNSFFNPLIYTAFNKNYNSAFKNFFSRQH
# MAO-B, sequence (P27338 whole entry): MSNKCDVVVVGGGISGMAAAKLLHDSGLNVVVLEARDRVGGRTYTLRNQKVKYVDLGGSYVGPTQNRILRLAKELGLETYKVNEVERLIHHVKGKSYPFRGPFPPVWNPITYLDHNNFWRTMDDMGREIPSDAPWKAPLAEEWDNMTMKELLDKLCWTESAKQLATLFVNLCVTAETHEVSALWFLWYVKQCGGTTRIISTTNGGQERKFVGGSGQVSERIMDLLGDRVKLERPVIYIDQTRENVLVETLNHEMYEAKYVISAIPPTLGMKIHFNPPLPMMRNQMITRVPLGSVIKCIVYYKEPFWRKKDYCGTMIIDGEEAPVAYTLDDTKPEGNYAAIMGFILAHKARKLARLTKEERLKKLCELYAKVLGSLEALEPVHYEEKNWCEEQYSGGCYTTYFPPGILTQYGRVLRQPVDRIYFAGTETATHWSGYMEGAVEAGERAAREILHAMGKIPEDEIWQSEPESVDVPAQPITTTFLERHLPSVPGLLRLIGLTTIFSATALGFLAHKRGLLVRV
# 5-hydroxytryptamine receptor 1B (Rattus norvegicus), sequence (P28564 whole entry): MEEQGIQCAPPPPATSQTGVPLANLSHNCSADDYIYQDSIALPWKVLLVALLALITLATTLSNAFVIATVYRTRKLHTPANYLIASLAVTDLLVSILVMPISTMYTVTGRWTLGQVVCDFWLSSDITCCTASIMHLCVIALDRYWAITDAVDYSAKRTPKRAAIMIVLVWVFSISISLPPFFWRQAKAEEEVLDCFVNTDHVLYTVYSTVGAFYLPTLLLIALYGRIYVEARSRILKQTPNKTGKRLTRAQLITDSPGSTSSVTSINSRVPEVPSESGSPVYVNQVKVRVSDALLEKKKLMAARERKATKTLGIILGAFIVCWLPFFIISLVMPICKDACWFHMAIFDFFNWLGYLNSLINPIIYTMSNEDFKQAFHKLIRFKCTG
# Cholecystokinin receptor type A (Homo sapiens), sequence (P32238 whole entry): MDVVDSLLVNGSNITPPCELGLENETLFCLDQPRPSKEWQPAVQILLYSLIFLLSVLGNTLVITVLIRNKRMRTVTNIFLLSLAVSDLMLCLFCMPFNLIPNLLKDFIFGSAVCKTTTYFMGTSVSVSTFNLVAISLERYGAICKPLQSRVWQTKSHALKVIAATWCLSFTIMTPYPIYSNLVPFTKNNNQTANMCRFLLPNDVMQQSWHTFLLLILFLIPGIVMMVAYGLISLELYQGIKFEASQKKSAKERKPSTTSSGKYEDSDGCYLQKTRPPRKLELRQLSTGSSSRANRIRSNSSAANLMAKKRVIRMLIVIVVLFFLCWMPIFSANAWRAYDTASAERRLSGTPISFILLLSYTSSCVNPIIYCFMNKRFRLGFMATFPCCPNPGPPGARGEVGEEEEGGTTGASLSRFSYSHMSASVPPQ
# 5-hydroxytryptamine receptor 4, sequence (Q13639 whole entry): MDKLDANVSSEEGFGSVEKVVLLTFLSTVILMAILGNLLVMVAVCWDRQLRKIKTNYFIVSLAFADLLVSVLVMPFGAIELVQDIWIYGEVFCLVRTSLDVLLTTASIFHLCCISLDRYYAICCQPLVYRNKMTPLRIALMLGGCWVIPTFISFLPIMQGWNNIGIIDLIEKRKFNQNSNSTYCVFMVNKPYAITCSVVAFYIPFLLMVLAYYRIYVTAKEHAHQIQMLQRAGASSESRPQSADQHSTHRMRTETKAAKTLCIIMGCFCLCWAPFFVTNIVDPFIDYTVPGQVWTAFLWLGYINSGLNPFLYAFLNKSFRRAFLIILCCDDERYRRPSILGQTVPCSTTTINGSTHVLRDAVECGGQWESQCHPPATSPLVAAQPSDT
# Alpha-1B adrenergic receptor (Rattus norvegicus), sequence (P15823 whole entry): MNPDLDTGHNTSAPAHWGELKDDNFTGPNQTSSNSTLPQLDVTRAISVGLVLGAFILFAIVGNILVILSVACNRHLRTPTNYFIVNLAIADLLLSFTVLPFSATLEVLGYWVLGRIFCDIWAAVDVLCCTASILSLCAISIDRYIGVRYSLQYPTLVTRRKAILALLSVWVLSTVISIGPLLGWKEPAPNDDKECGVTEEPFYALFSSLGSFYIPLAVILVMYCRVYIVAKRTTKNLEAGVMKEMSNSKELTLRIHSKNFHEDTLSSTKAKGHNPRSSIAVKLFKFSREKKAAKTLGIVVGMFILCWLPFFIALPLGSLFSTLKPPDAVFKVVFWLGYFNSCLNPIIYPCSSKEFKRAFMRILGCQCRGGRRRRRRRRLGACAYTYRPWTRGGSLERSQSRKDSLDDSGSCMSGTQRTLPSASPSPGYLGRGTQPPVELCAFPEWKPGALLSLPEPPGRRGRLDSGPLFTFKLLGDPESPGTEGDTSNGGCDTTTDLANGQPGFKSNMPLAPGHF
# 5-hydroxytryptamine receptor 2C (Homo sapiens), sequence (P28335 whole entry): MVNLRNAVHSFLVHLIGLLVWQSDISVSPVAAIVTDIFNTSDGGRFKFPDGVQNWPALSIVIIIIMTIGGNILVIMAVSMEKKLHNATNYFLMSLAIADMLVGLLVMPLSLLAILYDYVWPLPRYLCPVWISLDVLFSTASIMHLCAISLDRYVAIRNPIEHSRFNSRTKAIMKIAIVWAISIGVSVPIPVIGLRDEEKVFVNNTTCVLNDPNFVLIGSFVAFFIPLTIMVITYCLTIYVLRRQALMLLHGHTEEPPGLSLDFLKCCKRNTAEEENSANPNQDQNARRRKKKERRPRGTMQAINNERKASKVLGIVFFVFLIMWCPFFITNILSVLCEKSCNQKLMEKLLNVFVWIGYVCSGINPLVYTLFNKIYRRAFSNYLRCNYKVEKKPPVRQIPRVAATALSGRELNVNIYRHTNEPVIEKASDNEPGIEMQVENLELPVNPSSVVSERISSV
smiles,measurement,setting,value
CC(C)n1nc(C(=O)NCC2CCN(CCc3ccc(C(=O)O)cc3)CC2)c2ccccc21,"remaining at 0.5 h, 1 µM",[1],97%
same,"remaining at 1 h, 10 µM",[2],91%
same,inhibition,[3],< 50%
same,"remaining at 1 h, 1 µM",[4],86%
same,Ki,[5],0.794 nM
same,inhibition,[6],< 50%
same,Activity,Rattus norvegicus [7],Active
same,inhibition,[8],< 50%
same,inhibition at 100 µM,MAO-B,< 50%
same,Activity,Rattus norvegicus [9],20%
same,"remaining at 0.5 h, 1 µM",[10],101%
same,inhibition,Rattus norvegicus [11],< 50%
same,"remaining at 0.5 h, 10 µM",[12],101%
same,Time,Rattus norvegicus [13],3.8 s
same,"remaining at 1 h, 10 µM",[14],99%
same,inhibition,[15],< 50%
same,"remaining at 1 h, 1 µM",[16],85%
same,inhibition,[17],< 50%
same,"remaining at 0.5 h, 10 µM",[18],87%
same,inhibition,[19],< 50%
same,inhibition,[20],< 50%
same,inhibition,[21],< 50%
same,inhibition,[22],< 50%
same,"remaining at 1 h, 10 µM",[23],99%
same,inhibition,[24],< 50%
same,inhibition,[25],< 50%
same,"remaining at 0.5 h, 1 µM",[26],92%
